One assay concerns the target mTOR enzyme (Homo sapiens, UniProt P42345). The assay is described as follows: mTOR enzyme assay. The settings on record: for Selectivity: PI3Kα IC50 relative to mTOR IC50 (table column); for inhibitory activity against mTOR (in words): derivatives with a para-substituent group on R3. The format is biochemical.
In another assay the target is PI3Kα (p110α/p85α) (Homo sapiens, UniProt P42336). Kind of assay: PI3Kα enzyme assay. The format is biochemical. The method in brief: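 Purchased recombinant PI3K enzyme (α, β, δ as p110/p85α; γ as p120γ) was mixed with the PIP2:3PS lipid substrate, and the reaction was started with ATP from a 250 µM solution. Luminescence was read by ADP-Glo. Inhibition was normalised to DMSO and no-enzyme controls, with IC50 averaged over two runs.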
Chain of PI3Kα (p110α/p85α) (P42336 whole entry): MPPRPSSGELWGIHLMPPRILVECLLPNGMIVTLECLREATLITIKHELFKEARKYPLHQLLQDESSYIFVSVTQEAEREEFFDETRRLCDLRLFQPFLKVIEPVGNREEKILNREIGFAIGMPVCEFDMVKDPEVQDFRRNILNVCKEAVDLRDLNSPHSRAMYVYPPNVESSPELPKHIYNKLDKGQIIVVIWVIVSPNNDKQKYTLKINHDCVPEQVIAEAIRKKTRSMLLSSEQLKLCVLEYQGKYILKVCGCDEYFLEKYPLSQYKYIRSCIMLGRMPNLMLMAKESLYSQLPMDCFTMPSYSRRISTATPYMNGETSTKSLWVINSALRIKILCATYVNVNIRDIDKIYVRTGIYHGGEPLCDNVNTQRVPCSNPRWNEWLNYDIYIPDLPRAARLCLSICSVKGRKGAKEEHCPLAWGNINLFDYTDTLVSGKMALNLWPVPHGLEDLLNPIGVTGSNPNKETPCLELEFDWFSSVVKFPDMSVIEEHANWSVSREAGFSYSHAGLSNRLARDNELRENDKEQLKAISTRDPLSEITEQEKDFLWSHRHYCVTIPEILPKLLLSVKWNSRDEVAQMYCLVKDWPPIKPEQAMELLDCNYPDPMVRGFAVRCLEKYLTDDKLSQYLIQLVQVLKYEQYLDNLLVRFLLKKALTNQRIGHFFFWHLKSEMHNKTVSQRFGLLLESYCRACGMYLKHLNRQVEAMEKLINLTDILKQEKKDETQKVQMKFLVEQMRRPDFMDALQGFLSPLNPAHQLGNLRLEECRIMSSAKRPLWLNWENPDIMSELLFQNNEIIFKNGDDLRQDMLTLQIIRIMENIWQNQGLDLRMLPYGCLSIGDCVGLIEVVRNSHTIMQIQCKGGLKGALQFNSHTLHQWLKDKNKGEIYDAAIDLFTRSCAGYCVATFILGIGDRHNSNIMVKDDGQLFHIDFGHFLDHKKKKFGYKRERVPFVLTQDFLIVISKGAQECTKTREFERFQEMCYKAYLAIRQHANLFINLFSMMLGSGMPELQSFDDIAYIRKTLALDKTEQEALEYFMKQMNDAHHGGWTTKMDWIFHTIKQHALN
Chain of PI3Kα (p110α/p85α) (P27986 whole entry partner): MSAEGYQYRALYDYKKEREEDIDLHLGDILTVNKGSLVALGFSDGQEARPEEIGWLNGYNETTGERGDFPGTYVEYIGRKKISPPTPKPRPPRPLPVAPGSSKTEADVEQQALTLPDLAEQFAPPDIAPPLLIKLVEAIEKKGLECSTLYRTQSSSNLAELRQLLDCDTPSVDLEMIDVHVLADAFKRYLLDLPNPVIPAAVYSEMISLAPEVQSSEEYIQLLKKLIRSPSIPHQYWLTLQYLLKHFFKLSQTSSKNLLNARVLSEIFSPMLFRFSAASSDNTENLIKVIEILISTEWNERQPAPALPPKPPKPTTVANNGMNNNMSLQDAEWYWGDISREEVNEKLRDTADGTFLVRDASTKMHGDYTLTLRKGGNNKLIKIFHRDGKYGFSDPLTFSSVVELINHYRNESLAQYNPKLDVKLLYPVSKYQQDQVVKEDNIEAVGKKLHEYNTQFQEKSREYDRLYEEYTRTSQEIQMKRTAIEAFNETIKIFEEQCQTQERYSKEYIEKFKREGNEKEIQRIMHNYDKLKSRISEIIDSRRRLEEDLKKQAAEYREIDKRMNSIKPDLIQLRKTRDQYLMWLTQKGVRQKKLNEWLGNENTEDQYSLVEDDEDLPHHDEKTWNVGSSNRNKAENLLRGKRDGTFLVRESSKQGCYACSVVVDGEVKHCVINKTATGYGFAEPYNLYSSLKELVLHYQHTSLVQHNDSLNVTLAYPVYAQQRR

Each structure is given as a SMILES string.

`COCCCSc1nc2n(n1)C(c1cccc(OC)c1)C(C(=O)Nc1cccnc1)=C(C)N2` (stereo not shown) [1a, 7-(3-Methoxyphenyl)-2-((3-Methoxypropyl)Thio)-5-Methyl-N-(Pyridin-3-yl)-4,7-Dihydro-[1,2,4]Triazolo[1,5-a]Pyrimidine-6-Carboxamide]: at mTOR enzyme, the IC50 came out at 167 nM and the Selectivity is recorded as 9. Also, at mTOR enzyme (read-out: mTOR enzyme inhibition rate), the inhibition at 10 µM worked out at 91.8%. Moreover, inhibition on PI3Kα (p110α/p85α) was half-maximal at 1580 nM (IC50).

On to `COc1cccc(C2C(C(=O)Nc3cccnc3)=C(C)Nc3nc(SCCC4OCCO4)nn32)c1` (stereo not shown) [1b, 2-((2-(1,3-Dioxolan-2-yl)Ethyl)Thio)-7-(3-Methoxyphenyl)-5-Methyl-N-(Pyridin-3-yl)-4,7-Dihydro-[1,2,4]Triazolo[1,5-a]Pyrimidine-6-Carboxamide], for which the half-maximal inhibitory concentration (IC50) against mTOR enzyme was 50 nM; at PI3Kα (p110α/p85α) it was 793 nM. At mTOR enzyme, this compound gave a Selectivity of 16.

As to `COC(=O)CCSc1nc2n(n1)C(c1cccc(OC)c1)C(C(=O)Nc1cccc(F)c1)=C(C)N2` (stereo not shown) [2b, Methyl 3-((6-((3-Fluorophenyl)Carbamoyl)-7-(3-Methoxyphenyl)-5-Methyl-4,7-Dihydro-[1,2,4]Triazolo[1,5-a]Pyrimidin-2-yl)Thio)Propanoate], the IC50 is 124 nM against mTOR enzyme and 437 nM against PI3Kα (p110α/p85α). The compound also yielded a Selectivity at mTOR enzyme of 4.

As to `COC(=O)CCSc1nc2n(n1)C(c1cccc(OC)c1)C(C(=O)Nc1ccc(OC)cc1)=C(C)N2` (stereo not shown) [2c, Methyl 3-((7-(3-Methoxyphenyl)-6-((4-Methoxyphenyl)Carbamoyl)-5-Methyl-4,7-Dihydro-[1,2,4]Triazolo[1,5-a]Pyrimidin-2-yl)Thio)Propanoate], the IC50 against mTOR enzyme was 139 nM; against PI3Kα (p110α/p85α), 1050 nM. This compound also gave a Selectivity at mTOR enzyme of 8.

For `COC(=O)CCSc1nc2n(n1)C(c1cccc(OC)c1)C(C(=O)Nc1cccc(C(C)=O)c1)=C(C)N2` (stereo not shown) [2d, Methyl 3-((6-((3-Acetylphenyl)Carbamoyl)-7-(3-Methoxyphenyl)-5-Methyl-4,7-Dihydro-[1,2,4]Triazolo[1,5-a]Pyrimidin-2-yl)Thio)Propanoate], on mTOR enzyme, 23 nM corresponded to half-maximal inhibition (IC50) and the Selectivity is given as 10. The same compound displayed an IC50 on PI3Kα (p110α/p85α) of 228 nM.

Take `COC(=O)CCSc1nc2n(n1)C(c1cccc(OC)c1)C(C(=O)Nc1ccc(C(C)=O)cc1)=C(C)N2` (stereo not shown) [2e, Methyl 3-((6-((4-Acetylphenyl)Carbamoyl)-7-(3-Methoxyphenyl)-5-Methyl-4,7-Dihydro-[1,2,4]Triazolo[1,5-a]Pyrimidin-2-yl)Thio)Propanoate]: the half-inhibitory concentration (IC50) turned out to be 72 nM on mTOR enzyme and 254 nM against PI3Kα (p110α/p85α). The same compound returned a Selectivity at mTOR enzyme of 4.

On mTOR enzyme, `COc1cccc(C2C(C(=O)Nc3cncc(C)c3)=C(C)Nc3nc(SCCC4OCCO4)nn32)c1` (stereo not shown) [2f, 2-((2-(1,3-Dioxolan-2-yl)Ethyl)Thio)-7-(3-Methoxyphenyl)-5-Methyl-N-(5-Methylpyridin-3-yl)-4,7-Dihydro-[1,2,4]Triazolo[1,5-a]Pyrimidine-6-Carboxamide] registered a 50% inhibitory concentration (IC50) of 28 nM and a Selectivity of 7. Further, at PI3Kα (p110α/p85α), the IC50 was determined as 193 nM.

For `COc1cccc(C2C(C(=O)Nc3cccc(F)c3)=C(C)Nc3nc(SCCC4OCCO4)nn32)c1` (stereo not shown) [2g, 2-((2-(1,3-Dioxolan-2-yl)Ethyl)Thio)-N-(3-Fluorophenyl)-7-(3-Methoxyphenyl)-5-Methyl-4,7-Dihydro-[1,2,4]Triazolo[1,5-a]Pyrimidine-6-Carboxamide], the figures for the IC50 on mTOR enzyme and at PI3Kα (p110α/p85α) were 313 nM and 844 nM, respectively. The compound also came in with a Selectivity at mTOR enzyme of 3.

On to `COc1ccc(NC(=O)C2=C(C)Nc3nc(SCCC4OCCO4)nn3C2c2cccc(OC)c2)cc1` (stereo not shown) [2h, 2-((2-(1,3-Dioxolan-2-yl)Ethyl)Thio)-7-(3-Methoxyphenyl)-N-(4-Methoxyphenyl)-5-Methyl-4,7-Dihydro-[1,2,4]Triazolo[1,5-a]Pyrimidine-6-Carboxamide], for which, at mTOR enzyme, half-maximal inhibition (IC50) was put at 359 nM and the Selectivity is given as 9. Besides, at PI3Kα (p110α/p85α), inhibition was half-maximal at 3200 nM (IC50).

As for `COc1cccc(C2C(C(=O)Nc3cccc(C(C)=O)c3)=C(C)Nc3nc(SCCC4OCCO4)nn32)c1` (stereo not shown) [2i, 2-((2-(1,3-Dioxolan-2-yl)Ethyl)Thio)-N-(3-Acetylphenyl)-7-(3-Methoxyphenyl)-5-Methyl-4,7-Dihydro-[1,2,4]Triazolo[1,5-a]Pyrimidine-6-Carboxamide], on mTOR enzyme, the 50% inhibitory concentration (IC50) stood at 92 nM and the Selectivity was found to be 29. On PI3Kα (p110α/p85α), this compound registered an IC50 of 2680 nM.

On to `COc1cccc(C2C(C(=O)Nc3ccc(C(C)=O)cc3)=C(C)Nc3nc(SCCC4OCCO4)nn32)c1` (stereo not shown) [2j, 2-((2-(1,3-Dioxolan-2-yl)Ethyl)Thio)-N-(4-Acetylphenyl)-7-(3-Methoxyphenyl)-5-Methyl-4,7-Dihydro-[1,2,4]Triazolo[1,5-a]Pyrimidine-6-Carboxamide], for which the IC50 was found to be 184 nM on mTOR enzyme and 952 nM on PI3Kα (p110α/p85α). In addition, the Selectivity on mTOR enzyme was determined as 5.

At mTOR enzyme, `COC(=O)CCSc1nc2n(n1)C(c1cccc(O)c1)C(C(=O)Nc1cncc(C)c1)=C(C)N2` (stereo not shown) [3a, Methyl 3-((7-(3-Hydroxyphenyl)-5-Methyl-6-((5-Methylpyridin-3-yl) Carbamoyl)-4,7-Dihydro-[1,2,4] Triazolo[1,5-a]Pyrimidin-2-yl)Thio)Propanoate] returned an IC50 of 260 nM and a Selectivity of 14. 3560 nM corresponded to half-maximal inhibition against PI3Kα (p110α/p85α) (IC50).

Turning to `COC(=O)CCSc1nc2n(n1)C(c1ccc(O)cc1)C(C(=O)Nc1cncc(C)c1)=C(C)N2` (stereo not shown) [3b, Methyl 3-((7-(4-Hydroxyphenyl)-5-Methyl-6-((5-Methylpyridin-3-yl) Carbamoyl)-4,7-Dihydro-[1,2,4]Triazolo[1,5-a]Pyrimidin-2-yl)Thio)Propanoate], at mTOR enzyme, half-maximal inhibition (IC50) required 2210 nM, the Selectivity is more than 5 and the “inhibitory activity against mTOR (in words)” value (“inhibitory activity” for short) was “low inhibitory activity against mTOR”. The IC50 on PI3Kα (p110α/p85α) was more than 10000 nM.

On mTOR enzyme, `COC(=O)CCSc1nc2n(n1)C(c1ccccc1)C(C(=O)Nc1cncc(C)c1)=C(C)N2` (stereo not shown) [3c, Methyl 3-((5-Methyl-6-((5-Methylpyridin-3-yl)carbamoyl)-7-Phenyl-4,7- Dihydro-[1,2,4]Triazolo[1,5-a]Pyrimidin-2-yl)Thio)Propanoate] had an IC50 of 246 nM and a Selectivity of 3. The IC50 against PI3Kα (p110α/p85α) is 703 nM.

For `COC(=O)CCSc1nc2n(n1)C(c1ccc(C)cc1)C(C(=O)Nc1cncc(C)c1)=C(C)N2` (stereo not shown) [3d, Methyl 3-((5-Methyl-6-((5-Methylpyridin-3-yl)Carbamoyl)-7-(p-Tolyl)-4,7 -Dihydro-[1,2,4]Triazolo[1,5-a]Pyrimidin-2-yl)Thio)Propanoate], at mTOR enzyme, the IC50 stood at 932 nM, the Selectivity is reported as 8 and the “inhibitory activity” value was “low inhibitory activity against mTOR”. This compound also displayed an IC50 on PI3Kα (p110α/p85α) of 7360 nM.

As to `COC(=O)CCSc1nc2n(n1)C(c1ccccc1C)C(C(=O)Nc1cncc(C)c1)=C(C)N2` (stereo not shown) [3e, Methyl 3-((5-Methyl-6-((5-Methylpyridin-3-yl)Carbamoyl)-7-(o-Tolyl)-4,7-Dihydro-[1,2,4]Triazolo[1,5-a]pyrimidin-2-yl)Thio)Propanoate], the concentration for half-maximal inhibition (IC50) against mTOR enzyme came out at 479 nM; against PI3Kα (p110α/p85α), 2770 nM. On mTOR enzyme, this compound registered a Selectivity of 6.

As for `COC(=O)CCSc1nc2n(n1)C(c1cc(C)cc(C)c1)C(C(=O)Nc1cncc(C)c1)=C(C)N2` (stereo not shown) [3f, Methyl 3-((7-(3,5-Dimethylphenyl)-5-Methyl-6-((5-Methylpyridin-3-yl) Carbamoyl)-4,7-Dihydro-[1,2,4]Triazolo[1,5-a]Pyrimidin-2-yl)Thio)Propanoate], the IC50 against mTOR enzyme stood at 529 nM; against PI3Kα (p110α/p85α) it was 433 nM. At mTOR enzyme, this compound showed a Selectivity of 0.8.

As for `COC(=O)CCSc1nc2n(n1)C(c1ccc(F)cc1)C(C(=O)Nc1cncc(C)c1)=C(C)N2` (stereo not shown) [3g, Methyl 3-((7-(4-Fluorophenyl)-5-Methyl-6-((5-Methylpyridin-3-yl)carbamoyl)-4,7-Dihydro-[1,2,4] Triazolo[1,5-a]Pyrimidin-2-yl)Thio)Propanoate], at mTOR enzyme, the half-inhibitory concentration (IC50) was determined as 1770 nM, the Selectivity is on record as more than 6 and the “inhibitory activity” value is “low inhibitory activity against mTOR”. The compound further gave an IC50 against PI3Kα (p110α/p85α) of more than 10000 nM.

As to `COC(=O)CCSc1nc2n(n1)C(c1cccc(F)c1)C(C(=O)Nc1cncc(C)c1)=C(C)N2` (stereo not shown) [3h, Methyl 3-((7-(3-Fluorophenyl)-5-Methyl-6-((5-Methylpyridin-3-yl)Carbamoyl)-4,7-Dihydro-[1,2,4] Triazolo[1,5-a]Pyrimidin-2-yl)Thio)Propanoate], the IC50 turned out to be 326 nM against mTOR enzyme and 738 nM at PI3Kα (p110α/p85α). In addition, the Selectivity at mTOR enzyme worked out at 2.

Usually IC50 stands for the concentration that gives 50% inhibition. The low end stands for inhibition by little substance, the high end for a need for much substance. For orientation: inhibition means the share of the control response that was lost under treatment.
